Test results from ChEMBL document CHEMBL3994654, “Discovery of phenyl acetamides as potent and selective GPR119 agonists” (Bioorg Med Chem Lett, 2017).
≈ marks a conversion by molar mass, not a printed value. Blank lines part the entries; values can stand above or below the compound they belong to.

How the values were obtained:
[1] = molecular target: T1, Glucose-dependent insulinotropic receptor (Homo sapiens, UniProt Q8TDV5); experiment: Agonist activity at human GPR119 expressed in HEK293 cells assessed as increase in intracellular cAMP level after 60 mins by HTRF assay; assay type: functional, cell-based
T1 sequence (Q8TDV5 whole entry): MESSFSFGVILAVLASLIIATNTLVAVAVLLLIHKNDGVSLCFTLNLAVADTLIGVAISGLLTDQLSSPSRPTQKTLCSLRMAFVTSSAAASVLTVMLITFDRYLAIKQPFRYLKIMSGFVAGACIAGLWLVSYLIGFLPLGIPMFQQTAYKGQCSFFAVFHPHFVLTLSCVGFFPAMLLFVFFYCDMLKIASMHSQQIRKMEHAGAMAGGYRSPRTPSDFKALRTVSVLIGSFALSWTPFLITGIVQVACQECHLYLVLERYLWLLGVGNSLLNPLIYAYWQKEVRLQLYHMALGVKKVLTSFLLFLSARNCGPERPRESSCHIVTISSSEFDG
Outline: (§1)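 cAMP stimulation is also given as % control at the top concentration, relative to an internal agonist control set at 100% cAMP stimulation. EC50 values are means of at least 2 independent experiments, except for two compounds.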

[2] = molecular target: T2, Glucose-dependent insulinotropic receptor (Homo sapiens) (UniProt Q8TDV5); experiment: Agonist activity at human GPR119 expressed in HEK293 cells assessed as increase in intracellular cAMP level after 60 mins by HTRF assay relative to control; assay type: functional, cell-based
T2 sequence (whole entry): T1 sequence (Q8TDV5 whole entry)
Outline: (§2)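 EC50 values are means of at least 2 independent experiments, with a few single determinations. Maximal response is reported as the percentage of cAMP stimulation at the maximal dose tested, normalised to an internal agonist control set as 100%.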

[3] = molecular target: T3, Glucose-dependent insulinotropic receptor (Mus musculus, UniProt Q7TQP3); experiment: Agonist activity at mouse GPR119 expressed in CHO cells co-expressing Galpha15 assessed as increase in intracellular cAMP level after 60 mins by HTRF assay; assay type: functional, cell-based; outline: as §1
T3 sequence (Q7TQP3 whole entry): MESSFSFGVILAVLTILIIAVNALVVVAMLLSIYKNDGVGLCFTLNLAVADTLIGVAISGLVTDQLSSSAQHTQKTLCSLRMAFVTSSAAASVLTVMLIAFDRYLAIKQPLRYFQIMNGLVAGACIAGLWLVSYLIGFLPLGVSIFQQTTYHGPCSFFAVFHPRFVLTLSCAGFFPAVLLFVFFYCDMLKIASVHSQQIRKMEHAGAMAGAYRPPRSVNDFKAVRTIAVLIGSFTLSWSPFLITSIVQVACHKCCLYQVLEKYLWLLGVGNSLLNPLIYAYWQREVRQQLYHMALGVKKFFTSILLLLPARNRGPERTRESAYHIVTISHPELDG

[4] = molecular target: T4, Glucose-dependent insulinotropic receptor (Mus musculus) (UniProt Q7TQP3); experiment: Agonist activity at mouse GPR119 expressed in CHO cells co-expressing Galpha15 assessed as increase in intracellular cAMP level after 60 mins by HTRF assay relative to control; assay type: functional, cell-based; outline: as §2
T4 sequence (whole entry): T3 sequence (Q7TQP3 whole entry)

[5] = Kinetic solubility in fasted state simulated intestinal fluid at pH 6.5; assay type: physicochemical; conditions: read-out: Kinetic_solubility
[6] = molecular target: T5, Voltage-gated inwardly rectifying potassium channel KCNH2 (Homo sapiens, UniProt Q12809)
T5 sequence (Q12809 whole entry): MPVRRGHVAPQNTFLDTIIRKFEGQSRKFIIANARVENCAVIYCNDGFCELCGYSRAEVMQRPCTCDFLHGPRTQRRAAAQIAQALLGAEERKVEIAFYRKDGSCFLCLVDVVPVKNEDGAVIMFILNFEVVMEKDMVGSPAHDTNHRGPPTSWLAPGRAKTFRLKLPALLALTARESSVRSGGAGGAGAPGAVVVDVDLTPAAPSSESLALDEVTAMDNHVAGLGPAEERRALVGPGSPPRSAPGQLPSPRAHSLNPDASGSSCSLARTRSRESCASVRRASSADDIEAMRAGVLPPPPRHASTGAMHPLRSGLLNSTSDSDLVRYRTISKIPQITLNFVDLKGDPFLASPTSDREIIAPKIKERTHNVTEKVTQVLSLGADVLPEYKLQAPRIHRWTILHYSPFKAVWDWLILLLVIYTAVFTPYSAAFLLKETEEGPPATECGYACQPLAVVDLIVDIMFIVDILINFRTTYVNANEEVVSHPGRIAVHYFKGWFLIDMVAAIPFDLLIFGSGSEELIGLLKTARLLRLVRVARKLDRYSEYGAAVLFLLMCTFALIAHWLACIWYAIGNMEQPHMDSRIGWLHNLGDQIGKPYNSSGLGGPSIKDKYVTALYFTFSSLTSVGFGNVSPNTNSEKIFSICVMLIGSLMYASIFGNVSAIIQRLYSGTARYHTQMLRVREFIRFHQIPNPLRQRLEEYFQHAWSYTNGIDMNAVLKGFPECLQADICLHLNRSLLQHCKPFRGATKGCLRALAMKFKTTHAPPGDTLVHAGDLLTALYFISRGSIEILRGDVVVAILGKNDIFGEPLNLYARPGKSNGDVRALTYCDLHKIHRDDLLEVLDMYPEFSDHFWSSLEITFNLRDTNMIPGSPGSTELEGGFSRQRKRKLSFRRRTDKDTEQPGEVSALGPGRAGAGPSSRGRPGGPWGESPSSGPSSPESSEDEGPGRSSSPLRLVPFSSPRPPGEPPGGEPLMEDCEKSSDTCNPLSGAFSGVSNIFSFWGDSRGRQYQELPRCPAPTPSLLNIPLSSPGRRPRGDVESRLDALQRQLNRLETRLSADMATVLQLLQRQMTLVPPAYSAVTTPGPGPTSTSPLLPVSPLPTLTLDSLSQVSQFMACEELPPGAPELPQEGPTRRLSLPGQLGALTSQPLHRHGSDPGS

Rattus norvegicus [7] = experiment: Unbound clearance in Wistar Han rat at 0.5 mg/kg, iv by LC-MS/MS analysis; assay type: ADME, organism-based; conditions: in vivo
[8] = molecular target: T5, Voltage-gated inwardly rectifying potassium channel KCNH2; experiment: Inhibition of human ERG by PatchXpress method
Cytochrome P450 3A4 = Cytochrome P450 3A4 (Homo sapiens, UniProt P08684); experiment: Inhibition of CYP3A4 (unknown origin); assay type: ADME
Chain of Cytochrome P450 3A4 (P08684 whole entry): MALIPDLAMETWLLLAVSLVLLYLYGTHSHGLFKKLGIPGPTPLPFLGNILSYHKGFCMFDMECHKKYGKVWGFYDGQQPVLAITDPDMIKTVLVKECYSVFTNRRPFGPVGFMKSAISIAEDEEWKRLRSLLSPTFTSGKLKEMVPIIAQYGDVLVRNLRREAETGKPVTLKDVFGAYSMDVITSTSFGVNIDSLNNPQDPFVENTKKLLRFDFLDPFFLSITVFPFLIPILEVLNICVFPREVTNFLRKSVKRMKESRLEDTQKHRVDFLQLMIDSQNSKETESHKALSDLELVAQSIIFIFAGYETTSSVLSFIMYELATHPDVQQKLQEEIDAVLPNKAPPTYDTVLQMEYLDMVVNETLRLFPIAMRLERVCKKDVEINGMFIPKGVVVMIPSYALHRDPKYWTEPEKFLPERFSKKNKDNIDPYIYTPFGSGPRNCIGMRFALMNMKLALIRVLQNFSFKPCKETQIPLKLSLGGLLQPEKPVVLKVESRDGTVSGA

[9] = molecular target: T6, Nuclear receptor subfamily 1 group I member 2 (Homo sapiens, UniProt O75469); experiment: Activity at human PXR; assay type: ADME
T6 sequence (O75469 whole entry): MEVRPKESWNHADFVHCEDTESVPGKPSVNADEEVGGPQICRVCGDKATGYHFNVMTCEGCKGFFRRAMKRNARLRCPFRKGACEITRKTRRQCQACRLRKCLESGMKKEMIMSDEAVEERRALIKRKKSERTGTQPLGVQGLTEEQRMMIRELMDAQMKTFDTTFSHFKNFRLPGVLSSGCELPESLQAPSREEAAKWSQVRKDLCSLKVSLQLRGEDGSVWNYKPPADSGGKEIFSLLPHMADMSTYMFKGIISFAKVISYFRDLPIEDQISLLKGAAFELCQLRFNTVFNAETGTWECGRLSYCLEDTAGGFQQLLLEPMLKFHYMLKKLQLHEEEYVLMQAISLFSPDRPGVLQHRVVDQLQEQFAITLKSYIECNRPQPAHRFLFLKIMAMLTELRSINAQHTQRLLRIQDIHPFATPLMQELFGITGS

[10] = Solubility in fasted state simulated intestinal fluid using crystalline compound by equilibration method; assay type: physicochemical
[11] = Intrinsic clearance in rat liver microsomes; assay type: ADME, microsome; conditions: read-out: CLH
[12] = Intrinsic clearance in dog liver microsomes; assay type: ADME, Canis lupus familiaris, microsome; conditions: read-out: CLH
[13] = Intrinsic clearance in rhesus monkey liver microsomes; assay type: ADME, Macaca mulatta, microsome; conditions: read-out: CLH
[14] = Intrinsic clearance in human liver microsomes; assay type: ADME, microsome; conditions: read-out: CLH
[15] = Fraction unbound in rat plasma; assay type: ADME, cell-free
[16] = Fraction unbound in dog plasma; assay type: ADME, cell-free, Canis lupus familiaris
[17] = Fraction unbound in rhesus monkey plasma; assay type: ADME, cell-free, Macaca mulatta
[18] = Fraction unbound in human plasma; assay type: ADME, cell-free
[19] = Plasma clearance in Wistar Han rat at 0.5 mg/kg, iv by LC-MS/MS analysis; assay type: ADME, organism-based
[20] = Plasma clearance in Beagle dog at 0.5 mg/kg, iv by LC-MS/MS analysis; assay type: ADME, organism-based, Canis lupus familiaris
[21] = Plasma clearance in rhesus monkey at 0.5 mg/kg, iv by LC-MS/MS analysis; assay type: ADME, organism-based, Macaca mulatta
[22] = Volume of distribution in Wistar Han rat at 0.5 mg/kg, iv by LC-MS/MS analysis; assay type: ADME, organism-based; conditions: in vivo
[23] = Volume of distribution in Beagle dog at 0.5 mg/kg, iv by LC-MS/MS analysis; assay type: ADME, organism-based, Canis lupus familiaris; conditions: in vivo
[24] = Volume of distribution in rhesus monkey at 0.5 mg/kg, iv by LC-MS/MS analysis; assay type: ADME, organism-based, Macaca mulatta; conditions: in vivo
[25] = Half life in Wistar Han rat at 0.5 mg/kg, iv by LC-MS/MS analysis; assay type: ADME, organism-based; conditions: in vivo
[26] = Half life in Beagle dog at 0.5 mg/kg, iv by LC-MS/MS analysis; assay type: ADME, organism-based, Canis lupus familiaris; conditions: in vivo
[27] = Half life in rhesus monkey at 0.5 mg/kg, iv by LC-MS/MS analysis; assay type: ADME, organism-based, Macaca mulatta; conditions: in vivo
[28] = Oral bioavailability in Wistar Han rat by LC-MS/MS analysis; assay type: ADME, organism-based; conditions: in vivo
[29] = Oral bioavailability in Beagle dog by LC-MS/MS analysis; assay type: ADME, organism-based, Canis lupus familiaris; conditions: in vivo
[30] = Oral bioavailability in rhesus monkey by LC-MS/MS analysis; assay type: ADME, organism-based, Macaca mulatta; conditions: in vivo
[31] = Lipophilicity, log D of the compound at pH 7 by HPLC method; assay type: physicochemical; conditions: buffer
Rattus norvegicus [32] = experiment: Unbound volume of distribution in Wistar Han rat at 0.5 mg/kg, iv by LC-MS/MS analysis; assay type: ADME, organism-based; conditions: in vivo
Mus musculus = experiment: Antidiabetic activity in C57BL/6 Tac mouse assessed as maximum decrease in blood glucose AUC administered via oral gavage 30 mins prior to oral glucose load measured at 20 to 60 mins post glucose challenge by OGTT; assay type: functional; conditions: C57BL/6, po, read-out: MED
Outline: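 Eleven-week-old lean C57BL/6 Tac mice (n = 8/group) were fasted overnight and dosed by oral gavage in PEG400/23.5% HPBCD (15/85 v/v). Oral glucose (3 g/kg) was given 30 min later. Tail-nick glucometer glucose at 0, 20, 40, 60 min; glucose AUC per mouse, expressed as % change vs vehicle, with t-test or one-way ANOVA. Dose titration gave the minimal dose for maximal efficacy.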

[33] = Drug uptake in C57BL/6 Tac mouse blood at 0.1 mg/kg, po via gavage measured at 90 mins post dose; assay type: ADME, organism-based; conditions: whole blood, read-out: Drug uptake
Outline: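 Blood drug concentration was taken at 90 min after an oral 0.1 mpk dose in mice, within oGTT dose-titration PK/PD studies.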

[34] = Agonist activity at rhesus monkey GPR119; parameters: species or system Macaca mulatta
[35] = Ratio of drug level in C57BL/6 Tac mouse blood to plasma at 0.1 mg/kg, po via gavage measured at 90 mins post dose; assay type: ADME, organism-based; conditions: blood and plasma

SMILES: O=C(Cc1ccc(OCC[C@@H]2C[C@@H]2C2CCN(c3ncc(Cl)cn3)CC2)cc1)NC1CC1
EC50 [1]: 1.8 nM
Activity [2]: 104%
EC50 [3]: 1.5 nM
Activity [4]: 91%
solubility kinetic [5]: 22 µM (≈ 10 µg/mL)
IC50 [6]: > 60000 nM

SMILES: CC1(OC(=O)N2CCC([C@H]3C[C@H]3CCOc3ccc(CC(=O)N4CCC4)c(F)c3)CC2)CC1
EC50 [1]: 3.3 nM
Activity [2]: 127%
EC50 [3]: 6.6 nM
Activity [4]: 115%
solubility kinetic [5]: 138 µM (≈ 63.3 µg/mL)
IC50 [8]: 8600 nM
half-life [25]: 1.6 h
IC50 [6]: 23000 nM

SMILES: O=C(Cc1ccc(OCC[C@@H]2C[C@@H]2C2CCN(c3ncc(Cl)cn3)CC2)cc1F)N1CCCCC1
EC50 [1]: 1.5 nM
Activity [2]: 116%
EC50 [3]: 2.2 nM
Activity [4]: 92%
solubility kinetic [5]: 124 µM (≈ 62.1 µg/mL)
IC50 [6]: 3300 nM

The next compounds have a lower EC50 [1] than those just listed; values first:

EC50 [1]: 0.4 nM
Activity [2]: 103%
EC50 [3]: 0.84 nM
Activity [4]: 111%
solubility kinetic [5]: 140 µM (≈ 65.3 µg/mL)
SMILES: CCc1cnc(N2CCC([C@H]3C[C@H]3CCOc3ccc(CC(=O)N4CCC4)c(F)c3)CC2)nc1
IC50 [6]: 3200 nM

EC50 [1]: 0.2 nM
Activity [2]: 91%
EC50 [3]: 0.8 nM
Activity [4]: 116%
solubility kinetic [5]: 139 µM (≈ 69.6 µg/mL)
CL free (Rattus norvegicus [7]): 430 mL/min/kg
IC50 (Cytochrome P450 3A4): > 50000 nM
EC50 [9]: > 30000 nM
solubility thermodynamic [10]: 51 µg/mL (≈ 102 µM)
CLint scaled [11]: 189 mL/min/kg
CLint scaled [12]: 39 mL/min/kg
CLint scaled [13]: 44 mL/min/kg
CLint scaled [14]: 39 mL/min/kg
fraction unbound [15]: 0.067
fraction unbound [16]: 0.055
fraction unbound [17]: 0.08
fraction unbound [18]: 0.038
clearance [19]: 29 mL/min/kg
clearance [20]: 2 mL/min/kg
clearance [21]: 14 mL/min/kg
Vd [22]: 4.8 L/kg
Vd [23]: 4.3 L/kg
Vd [24]: 3.5 L/kg
half-life [25]: 3.5 h
half-life [26]: 29 h
half-life [27]: 7.6 h
bioavailability [28]: 80%
bioavailability [29]: 55%
bioavailability [30]: 44%
logD [31]: 4.1
Vdu (Rattus norvegicus [32]): 72 L/kg
concentration at 1.5 h [33]: 10 nM
EC50 [34]: 0.1 nM
blood plasma ratio at 1.5 h [35]: 0.55
SMILES: COCc1cnc(N2CCC([C@H]3C[C@H]3CCOc3cc(F)c(CC(=O)N4CCC4)c(F)c3)CC2)nc1
IC50 [8]: 12000 nM
minimal effective dose (Mus musculus): 0.1 mg/kg
IC50 [6]: 9100 to 9200 nM

EC50 [1]: 0.2 nM
Activity [2]: 106%
EC50 [3]: 0.4 nM
Activity [4]: 146%
solubility kinetic [5]: 137 µM (≈ 64.8 µg/mL)
half-life [25]: 6.9 h
SMILES: O=C(Cc1ccc(OCC[C@@H]2C[C@@H]2C2CCN(c3ncc(Cl)cn3)CC2)cc1F)N1CCC1
IC50 [6]: 3300 nM
